# The source made the active and inactive calls. No cut-off for these calls is given here.
# Tests used:
# Homo sapiens [1] = species on record: Homo sapiens; assay: Inhibition of sodium potassium ATPase in human OVSAHO cells assessed as downregulation of p53 protein expression at 100 nM after 72 hrs by Western blot analysis; format: cell-based
# OVCAR-4 = assay: Antiproliferative activity against human OVCAR4 cells after 72 hrs by CellTiter 96 aqueous one solution assay; format: functional, cell-based; conditions: OVCAR-4, 72 h
# In short: (§1)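 Log-phase cells harvested by trypsin with two PBS washes, seeded 5,000/well, incubated overnight. Serial dilutions of compound from DMSO stock added, 72 h exposure. Viability read by absorbance. IC50 (nM) calculated relative to DMSO solvent control.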
# OVCAR-5 = assay: Antiproliferative activity against human OVCAR5 cells after 72 hrs by CellTiter 96 aqueous one solution assay; format: functional, cell-based; conditions: OVCAR-5, 72 h; in short: as §1
# KURAMOCHI = assay: Antiproliferative activity against human Kuramochi cells after 72 hrs by CellTiter 96 aqueous one solution assay; format: functional, cell-based; in short: as §1
# [2] = Antiproliferative activity against human IOSE-80 cells after 72 hrs by CellTiter 96 aqueous one solution assay; format: cell-based; conditions: IOSE80, 72 h; in short: as §1
# OVCAR-8 = assay: Antiproliferative activity against human OVCAR8 cells after 72 hrs by CellTiter 96 aqueous one solution assay; format: functional, cell-based; conditions: OVCAR-8, 72 h
# In short: as §1, with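 “control. Cultures at 37 °C, 5% CO2 in their own media (RPMI, MEM, DMEM, or Medium 199/MCDB for IOSE-80).” for “control.”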
# [3] = Antiproliferative activity against CD-1 mouse MOE cells derived from 8 to 25 passages after 72 hrs; format: cell-based; conditions: CD-1, MOE
# In short: (§2)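 MOE cells from pooled oviducts of 8-week-old female CD1 mice in supplemented α-MEM with EGF, insulin, transferrin, selenite, β-estradiol; scrambled and PTEN shRNA/KRAS G12V clones kept under puromycin (plus hygromycin for the mutant). Log-phase cells seeded 5,000/well, overnight, DMSO-dissolved compound added, 72 h; viable cells read by MTS-type absorbance; IC50 in nM relative to DMSO control.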
# [4] = Antiproliferative activity against CD-1 mouse MOE cells derived from 85 to 120 passages after 72 hrs; format: functional, cell-based; conditions: CD-1, MOE; in short: as §2
# Homo sapiens [5] = species on record: Homo sapiens; assay: Inhibition of sodium potassium ATPase in human OVCAR3 cells assessed as upregulation of p21 protein expression at 100 nM by Western blot analysis; format: cell-based
# In short: (§3)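 Treated cells washed with PBS, lysed in RIPA on ice 15 min, cleared 14,000 g at 4 °C; 25 µg protein by BCA run on SDS-PAGE, PVDF, milk block, primary antibody overnight at 4 °C, HRP anti-rabbit, chemiluminescence; actin loading control; densitometry, n = 3, mean ± SEM.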
# Homo sapiens [6] = species on record: Homo sapiens; assay: Inhibition of sodium potassium ATPase in human OVSAHO cells assessed as upregulation of p21 protein expression at 100 nM by Western blot analysis; format: cell-based; in short: as §3
# MDA-MB-435 = assay: Antiproliferative activity against human MDA-MB-435 cells after 72 hrs by CellTiter 96 aqueous one solution assay; format: functional, cell-based; conditions: MDA-MB-435, 72 h; in short: as §1
# MDA-MB-231 = assay: Antiproliferative activity against human MDA-MB-231 cells after 72 hrs by CellTiter 96 aqueous one solution assay; format: functional, cell-based; conditions: MDA-MB-231, 72 h; in short: as §1
# HT-29 = assay: Antiproliferative activity against human HT-29 cells after 72 hrs by CellTiter 96 aqueous one solution assay; format: functional, cell-based; conditions: HT-29, 72 h; in short: as §1
# OVCAR-3 [7] = assay: Antiproliferative activity against human OVCAR3 cells after 72 hrs by CellTiter 96 aqueous one solution assay; format: functional, cell-based; conditions: OVCAR-3, 72 h
# In short: as §1, with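 “control. Cultures at 37 °C, 5% CO2 in their own media (RPMI, MEM, DMEM, or Medium 199/MCDB for IOSE-80).” for “control.”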
# [8] = Antiproliferative activity against human OVSAHO cells after 72 hrs by CellTiter 96 aqueous one solution assay; format: functional, cell-based; in short: as §1
# [9] = Antiproliferative activity against CD-1 mouse MOE cells harboring scrambled RNA after 72 hrs; format: cell-based; conditions: CD-1, MOE; in short: as §2
# [10] = Antiproliferative activity against CD-1 mouse MOE cells harboring PTENshRNA/KRASG12V mutation after 72 hrs; format: functional, cell-based; conditions: CD-1, MOE; in short: as §2
# OVCAR-3 [11] = assay: Cell cycle arrest in human OVCAR3 cells assessed as accumulation at G2/M phase at 100 nM after 72 hrs by propidium iodide staining-based flow cytometry method; format: functional
# In short: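 Cells in 6-well plates treated 72 h, trypsinized, fixed in 70% ethanol, PBS-washed, stained in PBS with 1 mg/mL RNase and 50 µg/mL propidium iodide for 30 min in the dark at room temperature; DNA content by flow cytometry, phase distribution compared with vehicle.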
# OVCAR-3 [12] = assay: Induction of apoptosis in human OVCAR3 cells assessed as upregulation of cleaved caspase 3 expression at 100 nM by Western blot analysis; format: functional, cell-based; in short: as §3
# OVCAR-3 [13] = assay: Induction of apoptosis in human OVCAR3 cells assessed as upregulation of cleaved PARP expression at 100 nM by Western blot analysis; format: functional, cell-based; in short: as §3
# OVCAR-3 [14] = assay: Induction of apoptosis in human OVCAR3 cells assessed as decrease in Mcl-1 levels at 100 nM by Western blot analysis; format: functional, cell-based; in short: as §3
# OVCAR-3 [15] = assay: Induction of apoptosis in human OVCAR3 cells assessed as decrease in Bcl-xL levels at 100 nM by Western blot analysis; format: functional, cell-based; in short: as §3
# OVSAHO = assay: Induction of apoptosis in human OVSAHO cells assessed as upregulation of cleaved PARP expression at 100 nM after 72 hrs by Western blot analysis; format: functional, cell-based; in short: as §3
# Homo sapiens [16] = species on record: Homo sapiens; assay: Inhibition of sodium potassium ATPase in human OVCAR3 cells assessed as downregulation of p53 protein expression at 100 nM after 72 hrs by Western blot analysis; format: cell-based; in short: as §3
# Homo sapiens [17] = species on record: Homo sapiens; assay: Inhibition of sodium potassium ATPase in human OVSAHO cells assessed as increase in ERK phosphorylation levels at 100 nM after 120 mins by Western blot analysis; format: cell-based
# In short: (§4)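 Cells exposed to 100 nM for indicated times; RIPA lysates, 25 µg protein on SDS-PAGE/PVDF probed for phospho-ERK and total ERK (1:500 each), HRP secondary, chemiluminescent detection.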
# Homo sapiens [18] = species on record: Homo sapiens; assay: Inhibition of sodium potassium ATPase in human OVCAR3 cells assessed as increase in ERK phosphorylation levels at 100 nM after 120 mins by Western blot analysis; format: cell-based; in short: as §4
# Homo sapiens [19] = species on record: Homo sapiens; assay: Inhibition of sodium potassium ATPase in human OVCAR3 cells assessed as reduction in TNFalpha-induced NFkappaB activation at 100 nM after 4 hrs by luciferase reporter gene assay relative to control; format: cell-based
# In short: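 OVCAR3 plated 25,000/well, overnight, transfected 24 h with 0.05 µg/well NF-κB-element luciferase reporter in serum medium; then 10 ng/mL TNFα plus 100 nM compound for 4 h; luciferase luminescence, fold change versus untreated, ANOVA.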
# Homo sapiens [20] = species on record: Homo sapiens; assay: Inhibition of sodium potassium ATPase in human OVCA432 cells assessed as downregulation of p53 protein expression at 100 nM after 72 hrs by Western blot analysis; format: cell-based
# In short: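 Cells exposed to 100 nM for 72 h; RIPA lysates, 25 µg protein on SDS-PAGE/PVDF, anti-p53 (1:500) overnight at 4 °C, HRP secondary, chemiluminescence, actin control; densitometry.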
SMILES,inhibition (Homo sapiens [1]),IC50 [3] [nM],IC50 [4] [nM],inhibition (Homo sapiens [5]),inhibition (Homo sapiens [6]),IC50 [9] [nM],IC50 [10] [nM],Activity (OVCAR-3 [11]),Activity (OVCAR-3 [12]),Activity (OVCAR-3 [13]),Activity (OVCAR-3 [14]),Activity (OVCAR-3 [15]),Activity (OVSAHO),inhibition (Homo sapiens [16]),inhibition (Homo sapiens [17]),inhibition (Homo sapiens [18]),inhibition (Homo sapiens [19]) [%],inhibition (Homo sapiens [20]),also measured
C[C@H]1O[C@@H](O[C@H]2[C@@H](O)C[C@H](O[C@H]3[C@@H](O)C[C@H](O[C@H]4CC[C@@]5(C)[C@H](CC[C@@H]6[C@@H]5CC[C@]5(C)[C@@H](C7=CC(=O)OC7)CC[C@]65O)C4)O[C@@H]3C)O[C@@H]2C)C[C@H](O)[C@@H]1O [DIGITOXIN],Active,> 50000,> 50000,Active,Active,> 50000,> 50000,Active,Active,Active,Active,Active,Active,Active,Active,Active,50,Active,IC50 (OVCAR-4): 426 nM; IC50 (OVCAR-5): 321 nM; IC50 (KURAMOCHI): 5910 nM; IC50 [2]: 48.4 nM; IC50 (OVCAR-8): 71.5 nM; IC50 (MDA-MB-435): 43.3 nM; IC50 (MDA-MB-231): 482 nM; IC50 (HT-29): 67.6 nM; IC50 (OVCAR-3 [7]): 117 nM; IC50 [8]: 250 nM
CO[C@H]1[C@H](O[C@H]2CC[C@]3(C=O)[C@H]4CC[C@]5(C)[C@@H](C6=CC(=O)OC6)CC[C@]5(O)[C@@H]4CC[C@]3(O)C2)O[C@H](C)[C@H](O)[C@@H]1OC [STREBLOSIDE],Active,> 50000,> 50000,Active,Active,> 50000,> 50000,Active,Active,Active,Active,Active,Active,Active,Active,Active,29,Active,–
